KCC2 mod – KCC2 cotransporter modulators, thallium flux, primary screen, cell-based, HEK293 KCC2, FluoZin-2 fluorescence, MLSMR; KCC2 cells, thallium flux FluoZin-2 fluorescence; B-score of Tl+ flux slope (higher = more flux/activation; lower = inhibition) at 10 µM; 2.2% of 190,000 active;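 active = thallium flux slope and its plate-corrected score both differing from the plate sample mean at a set confidence after two filtering rounds, in either direction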;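 note: slope of fluorescence scaled to starting intensity during 10 to 20 s after thallium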
V-ATPase pHluor – regulators of yeast V-ATPase proton pumping, primary screen, pHLuorin cytosolic pH fluorescence | S. cerevisiae | response, % at 10 µM | 0.37% of 350,000 active; in the data active = response mostly above about 7.3%, no sharp cut-off; inactive = mostly below about 5.4%; note: actives read high
ABCB6 inh 2 – ABCB6 transporter inhibitors, primary screen, K562-ABCB6 cells, flow cytometry, MLPCN library; 0.19% of 360,000 active; ATP-binding cassette sub-family B member 6 (Homo sapiens), Q9NP58; K562-ABCB6 porphyrin accumulation, 1 h; hits give low values; fluorescence ratio to DMSO, % at 10 µM;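 active = fluorescence ratio to DMSO below 75%, the collection mean minus 3 SD; inconclusive = too few cells collected in the well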;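 note: signal is porphyrin accumulated inside mitochondria; lower ratio means ABCB6 inhibition with less porphyrin fluorescence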
p-CIP stab down – p/CIP-EGFP fusion destabilizers, primary screen, fluorescence, F442A cells | 0.01% of 290,000 active | 16 h | AID 1984, 2009 | decrease of EGFP signal, % at 10 µM;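 active = EGFP signal decrease of at least 30% at 10 µM or well 3 SD below plate mean, unless failing retest; inactive = the rest, including hits failing retest or dose response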
Target sequence (Q05BA5 1-1403): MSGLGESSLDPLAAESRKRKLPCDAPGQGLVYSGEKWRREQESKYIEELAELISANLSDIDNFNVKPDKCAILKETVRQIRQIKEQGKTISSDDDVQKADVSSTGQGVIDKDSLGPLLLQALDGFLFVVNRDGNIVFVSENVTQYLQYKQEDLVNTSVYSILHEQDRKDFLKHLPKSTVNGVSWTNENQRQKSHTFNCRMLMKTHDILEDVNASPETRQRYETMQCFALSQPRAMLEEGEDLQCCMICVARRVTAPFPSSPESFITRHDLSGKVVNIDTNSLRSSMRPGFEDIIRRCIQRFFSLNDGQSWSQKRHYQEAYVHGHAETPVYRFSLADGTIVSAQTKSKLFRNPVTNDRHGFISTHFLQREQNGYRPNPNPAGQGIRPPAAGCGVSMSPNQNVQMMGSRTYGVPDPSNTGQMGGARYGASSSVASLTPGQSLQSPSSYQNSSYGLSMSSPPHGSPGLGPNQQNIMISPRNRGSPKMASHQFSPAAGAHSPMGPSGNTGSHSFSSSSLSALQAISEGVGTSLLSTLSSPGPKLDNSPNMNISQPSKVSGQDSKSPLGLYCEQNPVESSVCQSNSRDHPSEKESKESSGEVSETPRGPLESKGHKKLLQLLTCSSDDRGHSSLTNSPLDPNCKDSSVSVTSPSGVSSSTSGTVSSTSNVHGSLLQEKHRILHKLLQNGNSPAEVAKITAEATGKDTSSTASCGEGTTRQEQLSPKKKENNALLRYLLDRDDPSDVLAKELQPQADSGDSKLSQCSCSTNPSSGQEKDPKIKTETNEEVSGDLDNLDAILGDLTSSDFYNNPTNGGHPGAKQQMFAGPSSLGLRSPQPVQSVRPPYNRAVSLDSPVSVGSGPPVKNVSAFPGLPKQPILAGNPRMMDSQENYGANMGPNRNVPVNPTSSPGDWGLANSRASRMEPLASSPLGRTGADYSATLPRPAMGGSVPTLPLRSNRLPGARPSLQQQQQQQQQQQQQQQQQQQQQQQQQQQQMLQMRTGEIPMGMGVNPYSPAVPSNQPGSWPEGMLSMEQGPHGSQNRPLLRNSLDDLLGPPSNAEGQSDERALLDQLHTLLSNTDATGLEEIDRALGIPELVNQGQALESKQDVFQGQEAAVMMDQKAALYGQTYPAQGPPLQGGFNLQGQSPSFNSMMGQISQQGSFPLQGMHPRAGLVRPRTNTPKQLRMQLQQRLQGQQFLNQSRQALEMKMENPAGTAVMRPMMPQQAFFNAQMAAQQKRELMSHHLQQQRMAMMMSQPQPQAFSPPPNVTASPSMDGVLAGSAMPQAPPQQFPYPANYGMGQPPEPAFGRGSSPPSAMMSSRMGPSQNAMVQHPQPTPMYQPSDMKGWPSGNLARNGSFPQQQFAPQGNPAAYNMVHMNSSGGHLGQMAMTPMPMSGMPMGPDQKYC
Dynein transport – inhibitors of GR-EGFP nuclear translocation, primary screen, dynein cargo transport inhibitor project, imaging, high-content, 3617.4 mouse cells | test concentration mostly 20 µM; stimulated with dexamethasone, 1 µM; hits give low values | z-score, hits read low | 0.47% of 220,000 active;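 active = plate z-score of nuclear minus cytoplasmic receptor signal below a set negative limit, without overly bright fluorescence or cell loss, cut at about -3.5 in these data, passing the limit was not always enough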;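 note: z-score of nuclear minus cytoplasmic ring GR-EGFP intensity difference per well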
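Also added – dexamethasone, 1.0 µM final · Buffer or medium – tet-free, stripped-serum medium · Schedule – induction 48 h, compound 1 h, agonist 30 min · Detection – formaldehyde fixation, Hoechst nuclear stain, 10x automated fluorescence imaging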
KCC2 secondary – KCC2 modulators in sodium-free buffer, confirmation, cell-based, HEK293 KCC2, thallium flux, secondary assay; shares compounds with KCC2 mod; FluoZin2 fluorescence; hits give high values; normalised thallium flux (F/F0 slope) at 10 µM; 15% of 3,700 active; AID 1713, 2009;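 active = thallium flux slope above the same plate's solvent-only control mean plus 3 SD; inconclusive = the two replicate wells disagree; inactive = no significant difference from solvent-only control wells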
KCC2 bumet counter – thallium flux persisting under bumetanide in KCC2 cells, confirmation, counter-screen for KCC2 modulator project, cell-based, HEK293 KCC2, FluoZin2, secondary assay 3 | shares compounds with KCC2 mod | HEK293-KCC2 + bumetanide/ouabain; hits give high values | normalized thallium flux at 10 µM | 49% of 3,700 active | AID 1714, 2009;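 active = thallium entry rate above the same plate's blocked-transporter control wells by more than 3 SD; inconclusive = the two repeat wells disagree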;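 note: raw slope of fluorescence over initial fluorescence between 10 and 20 s after thallium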
KCC2 sec2 – KCC2 modulators without ouabain present, confirmation, cell-based, HEK293 KCC2, thallium flux, FluoZin2, secondary assay 2; shares compounds with KCC2 mod; thallium flux FluoZin2 fluorescence; actives lie on both sides; F/F0 rise rate, 10–20 s post-thallium; AID 1715, 2009; 23% of 3,700 active; normalized thallium flux at 10 µM;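 active = thallium flux slope more than 3 SD above or below the plate's solvent-only control mean, mostly below; inconclusive = the two repeat wells disagreed; inactive = no significant shift from solvent-only controls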
HEK counter1 – thallium flux modulation in parental HEK cells, confirmation, counter-screen for KCC2 modulator project, cell-based, counterscreen 1; shares compounds with KCC2 mod; HEK293 parental cells, thallium flux FluoZin2, ouabain; baseline-ratio fluorescence slope, 10–20 s after thallium; thallium flux rate (normalised fluorescence) at 10 µM; 46% of 3,700 active; AID 1716, 2009;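 active = thallium flux rate significantly above the same plate's solvent-only control wells, beyond their mean plus 3 SD; inconclusive = the two replicate wells gave conflicting results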
KCC2 ouabain – KCC2 inhibitors and activators, ouabain retest, confirmation, HEK-KCC2 cells. shares compounds with KCC2 mod. raw Tl+ flux slope (below DMSO = inhibition, above = activation) at 10 µM. AID 1717, 2009. HEK293-KCC2, thallium flux FluoZin2 fluorescence; bidirectional: low = inhibitor, high = activator. 48% of 3,700 active;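 active = thallium flux slope beyond 3 SD from same-plate DMSO control mean in most replicates, usually higher, sometimes lower; inconclusive = repeat tests gave conflicting results; inactive = no significant difference from controls in most replicates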;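 note: slope of initial-normalized fluorescence between seconds 10 and 20 after thallium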
HEK293 Tl flux2 – native HEK Tl+ uptake effects, second counter-screen – HEK cells, counterscreen 2, counter-screen for KCC2 modulator project, confirmation | HEK293 parental, thallium flux FluoZin-2 fluorescence slope | thallium flux slope at 10 µM | shares compounds with KCC2 mod | 33% of 3,700 active;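 active = thallium flux slope above the same plate's solvent-control mean plus 3 SD in both duplicate wells; inconclusive = duplicate wells that disagreed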;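 note: run without ouabain in cells lacking the KCC2 cotransporter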
Numbers stand for hits; i = inactive; ? = inconclusive; nt = no result shown. The sample as a whole holds a higher share of hits than the screen did.

SMILES	KCC2 mod	V-ATPase pHluor	ABCB6 inh 2	p-CIP stab down	Dynein transport	KCC2 secondary	KCC2 bumet counter	KCC2 sec2	HEK counter1	KCC2 ouabain	HEK293 Tl flux2
Cc1ccc(OCC(=O)NC(=S)Nc2ccc3c4c(cccc24)CC3)cc1	13	i	i	i	i	i	0.014	i	0.012	?	i
CCOc1[nH]n(-c2ccccc2)c(=O)c1C=Nc1ccc(F)cc1F	4.1	i	i	i	i	i	0.01	i	0.01	?	?
COc1cccc(-c2nc(CS(=O)(=O)CC(=O)NCCCN3CCOCC3)c(C)o2)c1	nt	i	i	i	nt	nt	nt	nt	nt	nt	nt
Cc1cnc(NC(=O)CSc2ccccc2)s1	i	i	i	i	i	nt	nt	nt	nt	nt	nt
Cc1ccc(S(=O)(=O)Nc2ccccc2-c2ccccc2NS(=O)(=O)c2ccc(C)cc2)cc1	nt	i	i	i	i	nt	nt	nt	nt	nt	nt
COc1ccc(CN(C(=O)c2cc3ccccc3oc2=O)C2CCCC2)cc1	-5.14	i	i	i	i	i	i	i	?	?	i
S=c1nc(-c2ccc(Cl)cc2)[nH][nH]1	i	i	i	i	i	nt	nt	nt	nt	nt	nt
C/C(=N\NC(=O)c1cc(Br)ccc1O)c1cccs1	15	i	i	i	i	i	0.031	0.0431	0.0304	0.0369	0.0335
Cc1cc(C(=O)Nc2sc3c(c2C#N)CCC3)no1	i	i	i	i	i	nt	nt	nt	nt	nt	nt
COc1ccccc1OCC(=O)N1CC2(C)CC1CC(C)(C)C2 (stereo not drawn)	4.98	i	i	i	i	i	i	i	i	i	i
O=C(NC(=S)Nc1ccccc1F)c1ccc(Br)o1	i	i	i	i	i	nt	nt	nt	nt	nt	nt
S=c1[nH]nc(C(c2ccccc2)C2CCCCC2)o1 (stereo not drawn)	i	i	i	i	i	nt	nt	nt	nt	nt	nt
CCCCn1c(NC(=O)c2ccccc2Cl)c(C#N)c2nc3ccccc3nc21	i	i	i	i	i	nt	nt	nt	nt	nt	nt
S=c1[nH]nc(-c2cccs2)n1C1CCCCC1	11.5	i	i	i	i	i	0.0158	i	0.0132	0.0257	?
COc1ccccc1NC(=S)c1ccccc1	i	i	i	i	i	nt	nt	nt	nt	nt	nt
CC1C/C(=N\NC(=O)c2ccc([N+](=O)[O-])cc2)CC(C)(C)C1 (stereo not drawn)	5.4	i	i	i	i	i	0.016	i	0.009	0.027	?
O=C(N/N=C/c1ccc(-c2cccc([N+](=O)[O-])c2)o1)c1cccs1	i	i	i	i	i	nt	nt	nt	nt	nt	nt
Nc1ccn(C2C=CC(CO)O2)c(=O)n1 (stereo not drawn)	nt	nt	i	nt	nt	nt	nt	nt	nt	nt	nt
CCCCCc1c(CC)ncn1CCc1ccccc1OC	nt	nt	i	nt	nt	nt	nt	nt	nt	nt	nt
Cn1ccnc1C1CCCCN1Cc1nc(-c2ccc(Cl)cc2)no1 (stereo not drawn)	i	i	i	i	i	nt	nt	nt	nt	nt	nt
CC(=O)c1c(C)nc(-c2ccc(Cl)cc2)nc1N=CN(C)C	nt	i	i	i	i	i	i	i	i	i	i
CS(=O)(=O)c1ccc(C(=O)OCC(=O)c2ccc(Cl)s2)cc1	nt	i	i	nt	nt	nt	nt	nt	nt	nt	nt
O=C(Nc1ccccc1)O/N=C/c1ccc(F)cc1	nt	i	i	i	nt	nt	nt	nt	nt	nt	nt
O=S(CC1CC1(Cl)Cl)CC1CC1(Cl)Cl (stereo not drawn)	i	i	i	i	i	nt	nt	nt	nt	nt	nt
COc1ccc(-c2nnc3n(CCc4ccccc4)c(=O)c4ccccc4n23)cc1OC	4.43	i	i	i	i	i	0.017	i	0.00966	?	?
SMILES	KCC2 mod	V-ATPase pHluor	ABCB6 inh 2	p-CIP stab down	Dynein transport	KCC2 secondary	KCC2 bumet counter	KCC2 sec2	HEK counter1	KCC2 ouabain	HEK293 Tl flux2
C=CCn1c(SCC(=C)C)nc2c1c(=O)[nH]c(=O)n2C	i	i	i	i	i	nt	nt	nt	nt	nt	nt
CCCCn1c(NC(=O)c2ccccc2)nc2ccccc21	13.4	i	i	i	i	i	0.0303	i	?	0.0299	?
O=C1[C@@H]2Cc3c([nH]c4ccccc34)CN2C(=O)CN1CCCCCO	nt	i	i	i	nt	nt	nt	nt	nt	nt	nt
CCn1c(NC(=O)c2ccccc2)nc2ccccc21	30.7	i	i	i	i	i	0.0181	i	0.0161	?	0.0161
COc1ccc(NC(=O)C2CCC(=O)N2S(=O)(=O)c2ccc(C)cc2)cc1Cl (stereo not drawn)	nt	i	i	i	nt	nt	nt	nt	nt	nt	nt
O=C(N/N=C\c1ccccn1)c1ccccc1O	5.43	i	i	i	i	i	0.0129	?	0.015	0.0223	0.0174
CCOc1ccc2nc(NC(=O)CSc3nc(-c4ccccc4)c(C#N)c(=O)[nH]3)sc2c1	-3.21	i	i	i	i	i	?	i	0.0053	i	i
O=C(CSc1nnc(-c2ccccc2F)o1)N1CCCC1	nt	i	i	i	nt	nt	nt	nt	nt	nt	nt
CCOC(=O)c1c2c([nH]c(=S)c1C#N)CCCC2	11	i	i	i	i	i	0.011	i	?	?	i
CCOC(=O)CNC(=O)C(Cc1ccccc1)NC(=O)OCc1ccccc1 (stereo not drawn)	-5.5	i	i	i	i	i	i	0.025	i	?	i
CCOC(=O)Cc1csc(NC(=S)NC(=O)c2ccc(Cl)cc2)n1	9.97	i	i	i	i	i	0.0432	0.0416	0.0421	0.0584	0.0204
CCCCCC1(C)NC(=S)N(c2ccccc2)N1 (stereo not drawn)	i	i	i	i	i	nt	nt	nt	nt	nt	nt
Cc1[nH][nH]c(=O)c1C(c1ccc(-c2ccc(F)cc2)o1)c1c(C)[nH][nH]c1=O	-5.2	i	i	i	i	i	i	0.025	i	i	i
CCOC(=O)CC1C(=O)NCCN1c1nc2c(C)cccn2c(=O)c1/C=C1\SC(=S)N(CC(C)C)C1=O (stereo not drawn)	-9.05	nt	nt	i	i	0.000693	-0.00591	0.0138	-0.00232	-0.00164	0.00405
